Reference: ChEMBL document CHEMBL1629645 (Antimicrob Agents Chemother, 2009)
In brackets after ≈: the same amount, converted by molar mass. Activity calls are given as the source filed them. The rule behind the calls is not given here.

Columns and labels:
Staphylococcus aureus [1] = experiment: Antibacterial activity against methicillin-resistant Staphylococcus aureus ATCC 43300 infected in Albino guiena pig assessed as decrease in planktonic bacterial counts in cage fluid at 50 mg/kg after measured on day 10 postinfection; type: functional
Procedure, shortened: (§1)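 Guinea pig subcutaneous cage model infected with 2 × 10^4 CFU MRSA. Intraperitoneal dosing every 12 h for 4 days, starting day 1. Cage-fluid CFU counted on day 1, day 4 (before last dose) and day 10. Δlog10 CFU/ml is day 4 or day 10 minus day 1. Quantification limit 1,000 CFU/ml; negatives set to 3 log10. Median and IQR.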

Staphylococcus aureus [2] = experiment: Antibacterial activity against methicillin-resistant Staphylococcus aureus ATCC 43300 infected in Albino guiena pig assessed as decrease in planktonic bacterial counts in cage fluid at 75 mg/kg after measured on day 10 postinfection; type: functional; procedure, shortened: as §1
Staphylococcus aureus [3] = experiment: Antibacterial activity against methicillin-resistant Staphylococcus aureus ATCC 43300 infected in Albino guiena pig assessed as no. of culture-negative cage fluid samples at 25 mg/kg measured on day 4 postinfection; type: functional
Procedure, shortened: (§2)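 Same guinea pig cage infection and intraperitoneal 4-day, twice-daily regimen. Cage fluid cultured on day 4 and day 10. Result is the number of cage fluid samples without detectable MRSA growth over the total cages per group.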

Staphylococcus aureus [4] = experiment: Antibacterial activity against methicillin-resistant Staphylococcus aureus ATCC 43300 infected in Albino guiena pig assessed as no. of culture-negative cage fluid samples at 50 mg/kg measured on day 4 postinfection; type: functional; procedure, shortened: as §2
Staphylococcus aureus [5] = experiment: Antibacterial activity against methicillin-resistant Staphylococcus aureus ATCC 43300 infected in Albino guiena pig assessed as no. of culture-negative cage fluid samples at 75 mg/kg measured on day 4 postinfection; type: functional; procedure, shortened: as §2
Staphylococcus aureus [6] = experiment: Antibacterial activity against methicillin-resistant Staphylococcus aureus ATCC 43300 infected in Albino guiena pig assessed as no. of culture-negative cage fluid samples at 25 mg/kg measured on day 10 postinfection; type: functional; procedure, shortened: as §2
Staphylococcus aureus [7] = experiment: Antibacterial activity against methicillin-resistant Staphylococcus aureus ATCC 43300 infected in Albino guiena pig assessed as no. of culture-negative cage fluid samples at 50 mg/kg measured on day 10 postinfection; type: functional; procedure, shortened: as §2
Staphylococcus aureus [8] = experiment: Antibacterial activity against methicillin-resistant Staphylococcus aureus ATCC 43300 infected in Albino guiena pig assessed as no. of culture-negative cage fluid samples at 75 mg/kg measured on day 10 postinfection; type: functional; procedure, shortened: as §2
Staphylococcus aureus [9] = experiment: Antibacterial activity against methicillin-resistant Staphylococcus aureus ATCC 43300 infected in Albino guiena pig assessed as decrease in planktonic bacterial counts in cage fluid at 75 mg/kg measured on day 4 postinfection; type: functional; procedure, shortened: as §1
Staphylococcus aureus [10] = experiment: Antibacterial activity against methicillin-resistant Staphylococcus aureus ATCC 43300 infected in Albino guiena pig assessed as decrease in planktonic bacterial counts in cage fluid at 50 mg/kg measured on day 4 postinfection; type: functional; procedure, shortened: as §1
Staphylococcus aureus [11] = experiment: Antibacterial activity against methicillin-resistant Staphylococcus aureus ATCC 43300 infected in Albino guiena pig assessed as decrease in planktonic bacterial counts in cage fluid at 25 mg/kg measured on day 4 postinfection; type: functional; procedure, shortened: as §1
[12] = AUC (0 to 24 hrs) in cage fluid of Albino guiena pig at 75 mg/kg, ip; type: ADME, organism-based, Cavia porcellus; set-up: time < 24 hr, dose 75 mg/kg, route intraperitoneal; conditions: guinea pig
[13] = AUC (0 to 24 hrs) in cage fluid of Albino guiena pig at 50 mg/kg, ip; type: ADME, organism-based, Cavia porcellus; set-up: time < 24 hr, dose 50 mg/kg, route intraperitoneal; conditions: guinea pig
[14] = AUC (0 to 24 hrs) in cage fluid of Albino guiena pig at 25 mg/kg, ip; type: ADME, organism-based, Cavia porcellus; set-up: time < 24 hr, dose 25 mg/kg, route intraperitoneal; conditions: guinea pig
[15] = Half life in cage fluid of Albino guiena pig at 75 mg/kg, ip; conditions: guinea pig
[16] = Half life in cage fluid of Albino guiena pig at 25 mg/kg, ip; conditions: guinea pig
[17] = Half life in cage fluid of Albino guiena pig at 50 mg/kg, ip; conditions: guinea pig
[18] = Tmax in cage fluid of Albino guiena pig at 75 mg/kg, ip; type: ADME, organism-based, Cavia porcellus; set-up: dose 75 mg/kg, route intraperitoneal; conditions: guinea pig
Procedure, shortened: (§3)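 Noninfected male albino guinea pigs (550–600 g) carrying subcutaneous Teflon cages, verified sterile, received one intraperitoneal dose. Cage fluid was aspirated at 1–24 h, two cages per animal, three animals per dose, centrifuged and stored at −20°C. Levels were read by agar diffusion bioassay (S. aureus ATCC 29213; standards in 31% guinea pig serum; limit 1.25 µg/ml). Per-animal parameters are given as mean ± SD; Cmin is the 12 h trough.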

[19] = Tmax in cage fluid of Albino guiena pig at 25 mg/kg, ip; type: ADME, organism-based, Cavia porcellus; set-up: dose 25 mg/kg, route intraperitoneal; conditions: guinea pig; procedure, shortened: as §3
[20] = Tmax in cage fluid of Albino guiena pig at 50 mg/kg, ip; type: ADME, organism-based, Cavia porcellus; set-up: dose 50 mg/kg, route intraperitoneal; conditions: guinea pig; procedure, shortened: as §3
[21] = Cmin in cage fluid of Albino guiena pig at 50 mg/kg, ip after 12 hrs; type: ADME, organism-based, Cavia porcellus; set-up: dose 50 mg/kg, route intraperitoneal; conditions: guinea pig, read-out: Cmin; procedure, shortened: as §3
[22] = Cmin in cage fluid of Albino guiena pig at 75 mg/kg, ip after 12 hrs; type: ADME, organism-based, Cavia porcellus; set-up: dose 75 mg/kg, route intraperitoneal; conditions: guinea pig, read-out: Cmin; procedure, shortened: as §3
[23] = Cmin in cage fluid of Albino guiena pig at 25 mg/kg, ip after 12 hrs; type: ADME, organism-based, Cavia porcellus; set-up: dose 25 mg/kg, route intraperitoneal; conditions: guinea pig, read-out: Cmin; procedure, shortened: as §3
[24] = Cmax in cage fluid of Albino guiena pig at 50 mg/kg, ip after 3 hrs; type: ADME, organism-based, Cavia porcellus, Interstitial fluid; set-up: dose 50 mg/kg, route intraperitoneal; conditions: guinea pig; procedure, shortened: as §3
[25] = Cmax in cage fluid of Albino guiena pig at 75 mg/kg, ip after 3 hrs; type: ADME, organism-based, Cavia porcellus, Interstitial fluid; set-up: dose 75 mg/kg, route intraperitoneal; conditions: guinea pig; procedure, shortened: as §3
[26] = Cmax in cage fluid of Albino guiena pig at 25 mg/kg, ip after 3 hrs; type: ADME, organism-based, Cavia porcellus, Interstitial fluid; set-up: dose 25 mg/kg, route intraperitoneal; conditions: guinea pig; procedure, shortened: as §3
Staphylococcus aureus [27] = experiment: Antibacterial activity against 1 x10'6 to 5 x10^6 CFU/ml methicillin-resistant Staphylococcus aureus ATCC 43300 assessed as effect on bacterial count at MIC after 24 hrs by time kill study; type: functional, organism-based
Procedure, shortened: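 MRSA inoculum of 1 × 10^6 to 5 × 10^6 CFU/ml in 10 ml Mueller-Hinton broth. Drug at 1× and 4× MIC; drug-free growth control. Incubated at 37°C. Aliquots plated on Mueller-Hinton agar at 0, 6 and 24 h. Quantification limit 200 CFU/ml. Mean log10 CFU/ml reduction ± SD.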

Staphylococcus aureus [28] = experiment: Antibacterial activity against methicillin-resistant Staphylococcus aureus ATCC 43300 during stationary growth phase by macrodilution method; type: functional
Staphylococcus aureus [29] = experiment: Antibacterial activity against methicillin-resistant Staphylococcus aureus ATCC 43300 during logarithmic growth phase by macrodilution method; type: functional
Staphylococcus aureus [30] = experiment: Antibacterial activity against methicillin-resistant Staphylococcus aureus ATCC 43300 by macrodilution method; type: functional
Procedure, shortened: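 Broth macrodilution MIC in Mueller-Hinton broth per CLSI. Inoculum 1 × 10^5 to 5 × 10^5 CFU/ml. Ten twofold drug dilutions, 18 h at 37°C without shaking. MIC is the lowest concentration with no visible growth. Triplicate.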

Staphylococcus aureus [31] = experiment: Antibacterial activity against methicillin-resistant Staphylococcus aureus ATCC 43300 infected in Albino guiena pig assessed as inhibition of bacterial growth in cage fluid at 75 mg/kg measured on day 10 postinfection compared to the bacterial growth on day 1; type: functional, organism-based; set-up: dose 75 mg/kg; procedure, shortened: as §1
Staphylococcus aureus [32] = experiment: Antibacterial activity against methicillin-resistant Staphylococcus aureus ATCC 43300 infected in Albino guiena pig assessed as cure rate at 25 mg/kg measured on day 10 postinfection; type: functional, organism-based; set-up: dose 25 mg/kg
Procedure, shortened: (§4)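 Male albino guinea pigs, 550–600 g, with four subcutaneous perforated Teflon cages each. Cages infected with 2 × 10^4 CFU MRSA. Intraperitoneal treatment from 24 h post-infection, every 12 h for 4 days (8 doses), ≥3 animals per group. Explanted cages incubated in TSB at 37°C for 48 h, then plated. Cure is the share of cages without MRSA growth.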

Staphylococcus aureus [33] = experiment: Antibacterial activity against methicillin-resistant Staphylococcus aureus ATCC 43300 infected in Albino guiena pig assessed as cure rate at 50 mg/kg measured on day 4 postinfection; type: functional, organism-based; set-up: dose 50 mg/kg; procedure, shortened: as §4
Staphylococcus aureus [34] = experiment: Antibacterial activity against methicillin-resistant Staphylococcus aureus ATCC 43300 infected in Albino guiena pig assessed as cure rate at 75 mg/kg measured on day 4 postinfection; type: functional, organism-based; set-up: dose 75 mg/kg; procedure, shortened: as §4

## CC(=O)NC[C@H]1CN(c2ccc(N3CCOCC3)c(F)c2)C(=O)O1 [LINEZOLID]
Staphylococcus aureus [1]
  log10CFU/ml: 7.1
Staphylococcus aureus [2]
  log10CFU/ml: 4.5
Staphylococcus aureus [3]
  Activity: 8%
Staphylococcus aureus [4]
  Activity: 17%
Staphylococcus aureus [5]
  Activity: 25%
Staphylococcus aureus [6]
  Activity: 0%
Staphylococcus aureus [7]
  Activity: 0%
Staphylococcus aureus [8]
  Activity: 17%
Staphylococcus aureus [9]
  log10CFU/ml: 4.6
Staphylococcus aureus [10]
  log10CFU/ml: 5.1
Staphylococcus aureus [11]
  log10CFU/ml: 4.5
[12]
  AUC(0-t) at 24 h: 126 µg·h/mL
[13]
  AUC(0-t) at 24 h: 119 µg·h/mL
[14]
  AUC(0-t) at 24 h: 87.8 µg·h/mL
[15]
  half-life: 2.6 h
[16]
  half-life: 6.8 h
[17]
  half-life: 3.5 h
[18]
  Tmax: 2.8 h
[19]
  Tmax: 3 h
[20]
  Tmax: 3.3 h
[21]
  concentration at 12 h: 3.7 µg/mL
[22]
  concentration at 12 h: 2.5 µg/mL
[23]
  concentration at 12 h: 3 µg/mL
[24]
  Cmax: 12.7 µg/mL
[25]
  Cmax: 18.1 µg/mL
[26]
  Cmax: 6.8 µg/mL
Staphylococcus aureus [27]
  Activity: inactive
Staphylococcus aureus [28]
  MBC: > 20 mg/L
Staphylococcus aureus [29]
  MBC: > 20 mg/L
Staphylococcus aureus [30]
  MIC: 2.5 mg/L (≈ 7.41 µM)
Staphylococcus aureus [31]
  Activity: Active
Staphylococcus aureus [32]
  Activity: inactive
Staphylococcus aureus [33]
  Activity: inactive
Staphylococcus aureus [34]
  Activity: inactive
